What was measured:
Type in all cases: functional
[1] = Growth inhibition of human OVCAR8 cells at 10 uM after 48 hrs by sulforhodamine B assay; settings: OVCAR-8, 48 h, read-out: GI
In short: (§1)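 Run at NCI on the 60-line panel. Cells grown in RPMI 1640 with 5% FBS and 2 mM L-glutamine, plated at 5000–40,000 cells/well by doubling time, and held 24 h at 37 °C before dosing. Drug (DMSO stock) given at a single final 10 µM in triplicate wells for 48 h. Adherent cells fixed with cold TCA (10% final), suspension cells with 16% TCA. SRB stain read at 515 nm. Percent growth from Tz, C and Ti.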

[2] = Growth inhibition of human DU145 cells at 10 uM after 48 hrs by sulforhodamine B assay; settings: DU-145, 48 h, read-out: GI; in short: as §1
[3] = tested on: SN12C; assay: Growth inhibition of human SN12C cells at 10 uM after 48 hrs by sulforhodamine B assay; settings: read-out: GI; in short: as §1
[4] = tested on: SR; assay: Growth inhibition of human SR cells at 10 uM after 48 hrs by sulforhodamine B assay; settings: read-out: GI
In short: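 NCI-60 screen. Cells were grown in RPMI 1640 with 5% FBS and 2 mM L-glutamine, plated at 5000–40,000 cells/well and held 24 h at 37 °C, 5% CO2. Single 10 µM final dose from DMSO stock, triplicate wells, 48 h. Settled cells were fixed with 80% TCA (16% final) and stained with 0.4% SRB. Dye was solubilized in 10 mM Tris and read at 515 nm. Growth was calculated against time-zero and untreated wells.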

[5] = Growth inhibition of human HOP92 cells at 10 uM after 48 hrs by sulforhodamine B assay; settings: HOP-92, 48 h, read-out: GI; in short: as §1
[6] = Growth inhibition of human SNB19 cells at 10 uM after 48 hrs by sulforhodamine B assay; settings: SNB-19, 48 h, read-out: GI; in short: as §1
[7] = Growth inhibition of human SF268 cells at 10 uM after 48 hrs by sulforhodamine B assay; settings: SF-268, 48 h, read-out: GI; in short: as §1
[8] = Growth inhibition of human RXF393 cells at 10 uM after 48 hrs by sulforhodamine B assay; settings: RXF 393, 48 h, read-out: GI; in short: as §1
[9] = Growth inhibition of human OVCAR5 cells at 10 uM after 48 hrs by sulforhodamine B assay; settings: OVCAR-5, 48 h, read-out: GI; in short: as §1
[10] = tested on: SK-MEL-28; assay: Growth inhibition of human SK-MEL-28 cells at 10 uM after 48 hrs by sulforhodamine B assay; settings: SK-MEL-28, 48 h, read-out: GI; in short: as §1
[11] = Growth inhibition of human COLO205 cells at 10 uM after 48 hrs by sulforhodamine B assay; settings: COLO 205, 48 h, read-out: GI; in short: as §1
[12] = tested on: NCI-H322M; assay: Growth inhibition of human NCI-H322M cells at 10 uM after 48 hrs by sulforhodamine B assay; settings: read-out: GI; in short: as §1
[13] = tested on: MCF7; assay: Growth inhibition of human MCF7 cells at 10 uM after 48 hrs by sulforhodamine B assay; settings: MCF7, 48 h, read-out: GI; in short: as §1
[14] = Growth inhibition of human RPMI8226 cells at 10 uM after 48 hrs by sulforhodamine B assay; settings: RPMI-8226, 48 h, read-out: GI; in short: as §1
[15] = Growth inhibition of human OVCAR4 cells at 10 uM after 48 hrs by sulforhodamine B assay; settings: OVCAR-4, 48 h, read-out: GI; in short: as §1
[16] = tested on: MDA-MB-231; assay: Growth inhibition of human MDA-MB-231 cells at 10 uM after 48 hrs by sulforhodamine B assay; settings: MDA-MB-231, 48 h, read-out: GI; in short: as §1
[17] = Growth inhibition of human SNB75 cells at 10 uM after 48 hrs by sulforhodamine B assay; settings: SNB-75, 48 h, read-out: GI; in short: as §1
[18] = tested on: MDA-MB-435; assay: Growth inhibition of human MDA-MB-435 cells at 10 uM after 48 hrs by sulforhodamine B assay; settings: MDA-MB-435, 48 h, read-out: GI; in short: as §1
[19] = Growth inhibition of human SF295 cells at 10 uM after 48 hrs by sulforhodamine B assay; settings: SF-295, 48 h, read-out: GI; in short: as §1
[20] = Growth inhibition of human SF539 cells at 10 uM after 48 hrs by sulforhodamine B assay; settings: SF-539, 48 h, read-out: GI; in short: as §1
[21] = tested on: SK-MEL-5; assay: Growth inhibition of human SK-MEL-5 cells at 10 uM after 48 hrs by sulforhodamine B assay; settings: SK-MEL-5, 48 h, read-out: GI; in short: as §1
[22] = Growth inhibition of human IGROV1 cells at 10 uM after 48 hrs by sulforhodamine B assay; settings: IGROV-1, 48 h, read-out: GI; in short: as §1
[23] = tested on: A498; assay: Growth inhibition of human A498 cells at 10 uM after 48 hrs by sulforhodamine B assay; settings: A498, 48 h, read-out: GI; in short: as §1
[24] = Growth inhibition of human Caki1 cells at 10 uM after 48 hrs by sulforhodamine B assay; settings: CAKI-1, 48 h, read-out: GI; in short: as §1
[25] = tested on: U-251; assay: Growth inhibition of human U251 cells at 10 uM after 48 hrs by sulforhodamine B assay; settings: U-251, 48 h, read-out: GI
In short: (§2)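 NCI-60 panel, adherent cells grown in RPMI 1640 with 5% FBS and 2 mM L-glutamine, plated at 5000–40,000 cells/well and preincubated 24 h at 37 °C, 5% CO2. 10 µM final compound from DMSO stock, triplicate wells, 48 h. Fixed with cold TCA (10% final, 60 min, 4 °C) and stained with 0.4% SRB. Absorbance read at 515 nm; growth calculated against time-zero and control wells.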

[26] = tested on: HT-29; assay: Growth inhibition of human HT-29 cells at 10 uM after 48 hrs by sulforhodamine B assay; settings: HT-29, 48 h, read-out: GI; in short: as §1
[27] = Growth inhibition of human UACC257 cells at 10 uM after 48 hrs by sulforhodamine B assay; settings: UACC-257, 48 h, read-out: GI; in short: as §2
[28] = Growth inhibition of human SKOV3 cells at 10 uM after 48 hrs by sulforhodamine B assay; settings: SK-OV-3, 48 h, read-out: GI; in short: as §1
[29] = tested on: K562; assay: Growth inhibition of human K562 cells at 10 uM after 48 hrs by sulforhodamine B assay; settings: K562, 48 h, read-out: GI; in short: as §1
[30] = Growth inhibition of human NCI-ADR-RES cells at 10 uM after 48 hrs by sulforhodamine B assay; settings: read-out: GI; in short: as §1
[31] = Growth inhibition of human HCT116 cells at 10 uM after 48 hrs by sulforhodamine B assay; settings: HCT-116, 48 h, read-out: GI; in short: as §1
[32] = tested on: NCI-H23; assay: Growth inhibition of human NCI-H23 cells at 10 uM after 48 hrs by sulforhodamine B assay; settings: NCI-H23, 48 h, read-out: GI; in short: as §1
[33] = tested on: T47D; assay: Growth inhibition of human T47D cells at 10 uM after 48 hrs by sulforhodamine B assay; settings: read-out: GI; in short: as §2
[34] = Growth inhibition of human HCC2998 cells at 10 uM after 48 hrs by sulforhodamine B assay; settings: HCC 2998, 48 h, read-out: GI; in short: as §1

Row | SMILES | inhibition of growth at 10 µM [1] [%] | inhibition of growth at 10 µM [2] [%] | inhibition of growth at 10 µM [3] [%] | inhibition of growth at 10 µM [4] [%] | inhibition of growth at 10 µM [5] [%] | inhibition of growth at 10 µM [6] [%] | inhibition of growth at 10 µM [7] [%] | inhibition of growth at 10 µM [8] [%] | inhibition of growth at 10 µM [9] [%] | inhibition of growth at 10 µM [10] [%] | inhibition of growth at 10 µM [11] [%] | inhibition of growth at 10 µM [12] [%] | inhibition of growth at 10 µM [13] [%] | inhibition of growth at 10 µM [14] [%] | inhibition of growth at 10 µM [15] [%] | inhibition of growth at 10 µM [16] [%] | inhibition of growth at 10 µM [17] [%] | inhibition of growth at 10 µM [18] [%] | inhibition of growth at 10 µM [19] [%] | inhibition of growth at 10 µM [20] [%] | further results
1 | COc1ccc(Cc2nnc(Nc3ccc(NC(=O)Nc4cccc(Cl)c4)cc3)c3ccccc23)cc1 | < 30 | < 30 | < 30 | < 30 | < 30 | < 30 | < 30 | 40 | < 30 | < 30 | < 30 | < 30 | < 30 | 31 | < 30 | < 30 | < 30 | < 30 | < 30 | < 30 | inhibition of growth at 10 µM [21]: < 30%; inhibition of growth at 10 µM [22]: < 30%; inhibition of growth at 10 µM [23]: < 30%; inhibition of growth at 10 µM [24]: < 30%; inhibition of growth at 10 µM [25]: < 30%; inhibition of growth at 10 µM [26]: < 30%; inhibition of growth at 10 µM [27]: < 30%; inhibition of growth at 10 µM [28]: < 30%; inhibition of growth at 10 µM [29]: 30%; inhibition of growth at 10 µM [30]: < 30%; inhibition of growth at 10 µM [31]: 37%; inhibition of growth at 10 µM [32]: < 30%; inhibition of growth at 10 µM [33]: 39%; inhibition of growth at 10 µM [34]: < 30%
2 | COc1ccc(Cc2nnc(Nc3cccc(OC)c3)c3ccccc23)cc1 | < 30 | < 30 | < 30 | 35 | 53 | 30 | < 30 | 32 | < 30 | < 30 | < 30 | < 30 | < 30 | 77 | < 30 | 37 | 41 | < 30 | < 30 | < 30 | inhibition of growth at 10 µM [21]: < 30%; inhibition of growth at 10 µM [22]: 33%; inhibition of growth at 10 µM [23]: < 30%; inhibition of growth at 10 µM [24]: < 30%; inhibition of growth at 10 µM [25]: < 30%; inhibition of growth at 10 µM [26]: < 30%; inhibition of growth at 10 µM [27]: < 30%; inhibition of growth at 10 µM [28]: < 30%; inhibition of growth at 10 µM [29]: < 30%; inhibition of growth at 10 µM [30]: 30%; inhibition of growth at 10 µM [31]: 40%; inhibition of growth at 10 µM [32]: < 30%; inhibition of growth at 10 µM [33]: 30%; inhibition of growth at 10 µM [34]: < 30%
3 | COc1ccc(Cc2nnc(Nc3ccc(OC)cc3)c3ccccc23)cc1 | < 30 | < 30 | 34 | 34 | 55 | < 30 | < 30 | < 30 | < 30 | < 30 | < 30 | < 30 | 38 | < 30 | < 30 | 36 | < 30 | < 30 | 30 | < 30 | inhibition of growth at 10 µM [21]: < 30%; inhibition of growth at 10 µM [22]: < 30%; inhibition of growth at 10 µM [23]: 47%; inhibition of growth at 10 µM [24]: < 30%; inhibition of growth at 10 µM [25]: < 30%; inhibition of growth at 10 µM [26]: < 30%; inhibition of growth at 10 µM [27]: < 30%; inhibition of growth at 10 µM [28]: < 30%; inhibition of growth at 10 µM [29]: < 30%; inhibition of growth at 10 µM [30]: < 30%; inhibition of growth at 10 µM [31]: 34%; inhibition of growth at 10 µM [32]: < 30%; inhibition of growth at 10 µM [33]: 46%; inhibition of growth at 10 µM [34]: < 30%
4 | COc1ccc(Cc2nnc(Nc3ccc(NC(=O)Nc4ccc(Cl)c(C(F)(F)F)c4)cc3)c3ccccc23)cc1 | 66 | < 30 | < 30 | 40 | < 30 | 45 | < 30 | 72 | 30 | < 30 | 30 | 30 | 46 | 66 | 60 | 41 | 50 | 35 | 50 | < 30 | inhibition of growth at 10 µM [21]: 36%; inhibition of growth at 10 µM [22]: 53%; inhibition of growth at 10 µM [23]: < 30%; inhibition of growth at 10 µM [24]: < 30%; inhibition of growth at 10 µM [25]: 51%; inhibition of growth at 10 µM [26]: 61%; inhibition of growth at 10 µM [27]: < 30%; inhibition of growth at 10 µM [28]: 38%; inhibition of growth at 10 µM [29]: 43%; inhibition of growth at 10 µM [30]: 67%; inhibition of growth at 10 µM [31]: 53%; inhibition of growth at 10 µM [32]: < 30%; inhibition of growth at 10 µM [33]: 47%; inhibition of growth at 10 µM [34]: < 30%
